Source: ChEMBL document CHEMBL3272112, “Cycloalkanones. 8. Hypocholesterolemic activity of long-chain ketones related to pentadecanone” (J Med Chem, 1976)

Legend:
[1] = test system: Rattus norvegicus; experiment: Hypocholesterolemic activity in Sprague-Dawley rat assessed as serum cholesterol level at 1 mg/kg/day, po administered via intubation measured on day 4 by Liebermann-Burchard method relative to control; assay type: functional
Method in brief: (§1)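 Male Sprague-Dawley rats given compound homogenized in 1% CMC once daily at 11:00 a.m. by oral intubation needle (0.2 cc), doses calculated on weekly body weights; tail-vein blood drawn 24 h after last dose; nonhemolyzed serum (30 μ) assayed by modified Liebermann-Burchard method; N = 8; % of control, mean ± SD; Student's t test.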

[2] = test system: Rattus norvegicus; experiment: Hypocholesterolemic activity in Sprague-Dawley rat assessed as serum cholesterol level at 10 mg/kg/day, po administered via intubation measured on day 4 by Liebermann-Burchard method relative to control; assay type: functional; method in brief: as §1
[3] = test system: Rattus norvegicus; experiment: Hypocholesterolemic activity in Sprague-Dawley rat assessed as serum cholesterol level at 10 mg/kg/day, po administered via intubation measured on day 16 by Liebermann-Burchard method relative to control; assay type: functional; method in brief: as §1
[4] = test system: Rattus norvegicus; experiment: Toxicity in Sprague-Dawley rat assessed as increase in body weight at 10 mg/kg/day measured on day 10 (reference value: 160 +/- 13%); assay type: organism-based; conditions: in vivo
[5] = test system: Rattus norvegicus; experiment: Hypocholesterolemic activity in Sprague-Dawley rat assessed as serum cholesterol level at 20 mg/kg/day, po administered via intubation measured on day 4 by Liebermann-Burchard method relative to control; assay type: functional; method in brief: as §1
[6] = test system: Rattus norvegicus; experiment: Hypocholesterolemic activity in Sprague-Dawley rat assessed as serum cholesterol level at 5 mg/kg/day, po administered via intubation measured on day 10 by Liebermann-Burchard method relative to control; assay type: functional; method in brief: as §1
[7] = test system: Rattus norvegicus; experiment: Hypocholesterolemic activity in Sprague-Dawley rat assessed as serum cholesterol level at 20 mg/kg/day, po administered via intubation measured on day 10 by Liebermann-Burchard method relative to control; assay type: functional; method in brief: as §1
[8] = test system: Rattus norvegicus; experiment: Hypocholesterolemic activity in Sprague-Dawley rat assessed as serum cholesterol level at 5 mg/kg/day, po administered via intubation measured on day 16 by Liebermann-Burchard method relative to control; assay type: functional; method in brief: as §1
[9] = test system: Rattus norvegicus; experiment: Toxicity in Sprague-Dawley rat assessed as increase in body weight at 1 mg/kg/day administered for 16 days measured on day 16 post last dose (reference value: 195 +/- 16%); assay type: organism-based; conditions: in vivo, 384 h
[10] = test system: Rattus norvegicus; experiment: Toxicity in Sprague-Dawley rat assessed as increase in body weight at 5 mg/kg/day administered for 16 days measured on day 16 post last dose (reference value: 195 +/- 16%); assay type: organism-based; conditions: in vivo, 384 h
[11] = test system: Rattus norvegicus; experiment: Toxicity in Sprague-Dawley rat assessed as increase in body weight at 20 mg/kg/day administered for 16 days measured on day 16 post last dose (reference value: 195 +/- 16%); assay type: organism-based; conditions: in vivo, 384 h
[12] = test system: Rattus norvegicus; experiment: Toxicity in Sprague-Dawley rat assessed as food intake at 1 mg/kg/day measured after 1 week (reference value: 20.9 +/- 4.9 g/day); assay type: organism-based; conditions: in vivo, 168 h
[13] = test system: Rattus norvegicus; experiment: Toxicity in Sprague-Dawley rat assessed as food intake at 20 mg/kg/day measured after 1 week (reference value: 20.9 +/- 4.9 g/day); assay type: organism-based; conditions: in vivo, 168 h
[14] = test system: Rattus norvegicus; experiment: Toxicity in Sprague-Dawley rat assessed as food intake at 1 mg/kg/day measured after 2 weeks (reference value: 24.8 +/- 1.1 g/day); assay type: organism-based; conditions: in vivo, 336 h
[15] = test system: Rattus norvegicus; experiment: Toxicity in Sprague-Dawley rat assessed as food intake at 20 mg/kg/day measured after 2 weeks (reference value: 24.8 +/- 1.1 g/day); assay type: organism-based; conditions: in vivo, 336 h
[16] = test system: Rattus norvegicus; experiment: Toxicity in Sprague-Dawley rat assessed as food intake at 50 mg/kg/day measured after 2 weeks (reference value: 24.8 +/- 1.1 g/day); assay type: organism-based; conditions: in vivo, 336 h
[17] = test system: Rattus norvegicus; experiment: Toxicity in Sprague-Dawley rat assessed as change in heart weight at 10 mg/kg/day administered for 16 days measured on day 16 post last dose relative to total body weight (reference value: 0.39 +/- 0.04%); assay type: organism-based; conditions: in vivo, 384 h
[18] = test system: Rattus norvegicus; experiment: Toxicity in Sprague-Dawley rat assessed as increase in vesicular gland weight at 10 mg/kg/day administered for 16 days measured on day 16 post last dose relative to total body weight (reference value: 0.118 +/- 0.062%); assay type: organism-based; conditions: in vivo, 384 h
[19] = test system: Rattus norvegicus; experiment: Toxicity in Sprague-Dawley rat assessed as effect on RNA level in liver at 10 mg/kg/day measured after 16 days (reference value: 100 +/- 6%); assay type: organism-based; conditions: in vivo, 384 h
[20] = test system: Rattus norvegicus; experiment: Toxicity in Sprague-Dawley rat assessed as effect on lipid level in liver at 10 mg/kg/day measured after 16 days (reference value: 100 +/- 13%); assay type: organism-based; conditions: in vivo, 384 h
[21] = test system: Rattus norvegicus; experiment: Toxicity in Sprague-Dawley rat assessed as effect on glycogen level in liver at 10 mg/kg/day measured after 16 days (reference value: 100 +/- 26%); assay type: organism-based; conditions: in vivo, 384 h
[22] = test system: Rattus norvegicus; experiment: Effect on serum triglyceride level in Sprague-Dawley rat at 20 mg/kg/day measured on day 14 (reference value: 100 +/- 21%); assay type: functional
[23] = species: Rattus norvegicus; experiment: Disruption of rat liver cell membrane assessed as unlysed cells at 5 mg per gram of tissue measured at 15 mins (reference value: 91 +/- 6%); assay type: functional
Method in brief: (§2)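 Rat liver 10% homogenate in 0.25 M sucrose + 0.001 M EDTA, pH 7.2, incubated at 37°C with Hanke's buffer pH 7.2 and drug suspended in 1% CMC (dose as mg drug per g wet liver); turbidity read as absorbance at 660 nm over 0–4 hr, falling absorbance taken as lysis; expressed as % unlysed cells; vehicle 1% CMC control.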

[24] = species: Rattus norvegicus; experiment: Disruption of rat liver cell membrane assessed as unlysed cells at 10 mg per gram of tissue measured at 30 mins (reference value: 93 +/- 7%); assay type: functional; method in brief: as §2
[25] = species: Rattus norvegicus; experiment: Disruption of rat liver cell membrane assessed as unlysed cells at 25 mg per gram of tissue measured at 30 mins (reference value: 93 +/- 7%); assay type: functional; method in brief: as §2
[26] = species: Rattus norvegicus; experiment: Disruption of rat liver cell membrane assessed as unlysed cells at 5 mg per gram of tissue measured at 1 hr (reference value: 90 +/- 4%); assay type: functional; method in brief: as §2
[27] = species: Rattus norvegicus; experiment: Disruption of rat liver cell membrane assessed as unlysed cells at 5 mg per gram of tissue measured at 4 hrs (reference value: 17 +/- 4%); assay type: functional; method in brief: as §2
[28] = species: Rattus norvegicus; experiment: Disruption of rat liver lysosomal membrane assessed as free acid phosphatase activity at 10 mg per gram of tissue measured after 1 hr (reference value: 100 +/- 16%); assay type: functional, tissue-based
Method in brief: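 10% rat liver homogenate incubated with Hanke's buffer pH 7.2 and drug suspension in 1% CMC in a shaker at 37°C; aliquot removed after 1 hr and percent free (unbound) acid phosphatase activity determined as an index of lysosomal membrane rupture.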

[29] = test system: Rattus norvegicus; experiment: Toxicity in Sprague-Dawley rat assessed as atrophy of epididymis at 10 mg/kg/day administered for 16 days measured on day 16 post last dose; assay type: organism-based; conditions: in vivo, 384 h
[30] = test system: Rattus norvegicus; experiment: Toxicity in Sprague-Dawley rat assessed as atrophy of vas deferens at 10 mg/kg/day administered for 16 days measured on day 16 post last dose; assay type: organism-based; conditions: in vivo, 384 h
[31] = test system: Rattus norvegicus; experiment: Toxicity in Sprague-Dawley rat assessed as atrophy of vesicular gland at 10 mg/kg/day administered for 16 days measured on day 16 post last dose; assay type: organism-based; conditions: in vivo, 384 h
[32] = test system: Rattus norvegicus; experiment: Toxicity in Sprague-Dawley rat assessed as estrogenic activity at 10 mg/kg/day; assay type: organism-based; conditions: in vivo
Method in brief: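 Weaned rats ovariectomized, left 3 days, then given 10 mg/kg/day test compound (or 10 μg/kg/day 17-ethinylestradiol as reference) for 3 days; killed, uterus removed, trimmed and weighed; expressed as % uterine weight of 1% CMC control, mean ± SD; Student's t test.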

CCCCCCCCCCCCCCC(C)=O
Activity [1]: 82%
Activity [2]: 79%
Activity [3]: 58%
Activity [4]: 145%
Activity [5]: 74%
Activity [6]: 78%
Activity [7]: 76%
Activity [8]: 67%
Activity [9]: 229%
Activity [10]: 244%
Activity [11]: 225%
Activity [12]: 22.3 g/day
Activity [13]: 21.4 g/day
Activity [14]: 26.6 g/day
Activity [15]: 24.2 g/day
Activity [16]: 25.6 g/day
Activity [17]: 0.39%
Activity [18]: 0.121%
Activity [19]: 111%
Activity [20]: 101%
Activity [21]: 105%
Activity [22]: 101%
Activity [23]: 95%
Activity [24]: 95%
Activity [25]: 96%
Activity [26]: 91%
Activity [27]: 17%
Activity [28]: 89%
Activity [29]: Non-toxic
Activity [30]: Non-toxic
Activity [31]: Non-toxic
Activity [32]: Non-toxic
